Experimental data: ChEMBL document CHEMBL1128448, “Synthesis and antifungal activity of new azole derivatives containing an N-acylmorpholine ring” (1995)
Converted amounts (≈) assume the structure as drawn.

Columns and labels:
Format in all cases: functional
Candida albicans [1] = assay: Evaluation of In vitro antifungal activity against Candida albicans 31 by broth macro dilution method
In short: (§1)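 Yeast MIC and MFC by broth macrodilution per NCCLS M27-P in RPMI-1640 buffered with 0.165 M MOPS. Fluconazole in sterile water, other drugs in DMSO. C. parapsilosis ATCC 22019 is the reference strain in each run. MIC is the lowest concentration with turbidity ≤ the 80% inhibition standard. For MFC, 0.04 mL from clear tubes is plated on Sabouraud agar; MFC is the lowest concentration giving ≤1 colony.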

Candida parapsilosis [2] = assay: In vitro evaluation of minimum inhibitory concentration against Candida parapsilosis 61
In short: (§2)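 Stocks are 800 μg/mL in 50% ethanol. Each plate gets 10 μL of inoculum at 10^5 cfu/mL. Incubation at 25 °C, 48 h for yeasts and 120 h for dermatophytes and molds. Organisms are ATCC strains or clinical isolates.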

Candida tropicalis = assay: In vitro evaluation of minimum inhibitory concentration against Candida tropicalis 2.11; settings: Candida tropicalis; read-out: MIC; in short: as §2
Mus sp. [3] = assay: In vivo evaluation of % survival rate after peroral administration on 9th day at dose 1 mg/kg; settings: route oral, 1 mg/kg
Aspergillus fumigatus = assay: In vitro evaluation of minimum inhibitory concentration against Aspergillus fumigatus 33; in short: as §2
Pichia kudriavzevii [4] = assay: In vitro evaluation of minimum inhibitory concentration against Candida krusei 70; in short: as §2
Mus sp. [5] = assay: In vivo evaluation of % survival rate after peroral administration on 5th day at dose 0.5 mg/kg; settings: route oral
Candida parapsilosis [6] = assay: Evaluation of In vitro antifungal activity against Candida parapsilosis C74 by broth macro dilution method; settings: Lodderomyces parapsilosis; in short: as §1
Pichia kudriavzevii [7] = assay: Evaluation of In vitro antifungal activity against Candida krusei 70 by broth macro dilution method; in short: as §1
Candida albicans [8] = assay: Evaluation of In vitro antifungal activity against Candida albicans C56 by broth macro dilution method; in short: as §1
Pichia kudriavzevii [9] = assay: Evaluation of In vitro antifungal activity against Candida krusei C64 by broth macro dilution method; in short: as §1
Candida albicans [10] = assay: Evaluation of In vitro antifungal activity against Candida albicans ATCC 10231 by broth macro dilution method; in short: as §1
Nakaseomyces glabratus = assay: Evaluation of In vitro antifungal activity against Torulopsis glabrata 78 by broth macro dilution method; in short: as §1
Candida albicans [11] = assay: Evaluation of In vitro antifungal activity against Candida albicans 406 by broth macro dilution method; in short: as §1
Rattus norvegicus = assay: In vivo evaluation of antifungal activity against vaginal candidosis in rat at dose 0.25 mg/kg on 15th day
In short: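 Groups of 10 female Wistar rats given estradiol 25 mg/kg sc on day -5, infected intravaginally with C. albicans by sterile swab on day 0; infection confirmed on day 3 by swab culture (TSB, then Sabouraud agar). Oral dosing once daily on days 3, 4, 5; vehicle controls. Vaginal swabs cultured on days 10 and 15; read-out % cured (culture-negative).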

Aspergillus flavus = assay: In vitro evaluation of minimum inhibitory concentration against Aspergillus flavus 19; settings: Aspergillus flavus; read-out: MIC; in short: as §2
Kluyveromyces marxianus [12] = assay: Evaluation of In vitro antifungal activity against yeasts by broth macro dilution method; in short: as §1
Candida parapsilosis [13] = assay: Evaluation of In vitro antifungal activity against Candida parapsilosis ATCC 141095 by broth macro dilution method; settings: Lodderomyces parapsilosis; in short: as §1
Mus musculus = assay: In vivo evaluation of % survival rate after peroral administration on 7th day at dose 0.5 mg/kg; settings: route oral
Cryptococcus neoformans [14] = assay: Evaluation of In vitro antifungal activity against Cryptococcus neoformans 87 by broth macro dilution method; in short: as §1
Kluyveromyces marxianus [15] = assay: In vitro evaluation of minimum inhibitory concentration against Candida pseudotropicalis 13; settings: Kluyveromyces marxianus; read-out: MIC; in short: as §2
Candida parapsilosis [16] = assay: Evaluation of In vitro antifungal activity against Candida parapsilosis C292 by broth macro dilution method; settings: Lodderomyces parapsilosis; in short: as §1
Trichophyton rubrum = assay: In vitro evaluation of minimum inhibitory concentration against Trichophyton rubrum 90; in short: as §2
Aspergillus niger = assay: In vitro evaluation of minimum inhibitory concentration against Aspergillus niger 18; settings: Aspergillus niger; read-out: MIC; in short: as §2
Cryptococcus neoformans [17] = assay: Evaluation of In vitro antifungal activity against Cryptococcus neoformans 74 by broth macro dilution method; in short: as §1
Rhodotorula mucilaginosa = assay: In vitro evaluation of minimum inhibitory concentration against Rhodotorula rubra 16; settings: Rhodotorula mucilaginosa; read-out: MIC; in short: as §2

Which results are given for `C[C@@H](NC(=O)c1ccc(C(F)(F)F)cc1)[C@](O)(Cn1cncn1)c1ccc(F)cc1F`?
MIC (Candida albicans [1]): < 0.031 µg/mL; MIC (Candida parapsilosis [2]): 2.5 µg/mL (≈ 5.68 µM); MIC (Candida tropicalis): 80 µg/mL (≈ 182 µM); Survival (Mus sp. [3]): 100%; MIC (Aspergillus fumigatus): 20 µg/mL (≈ 45.4 µM); MIC (Pichia kudriavzevii [4]): 20 µg/mL (≈ 45.4 µM); survival at 0.5 mg/kg (Mus sp. [5]): 100%; MFC (Candida parapsilosis [6]): 0.125 µg/mL (≈ 0.284 µM); MIC (Candida parapsilosis [6]): ≤ 0.031 µg/mL; MFC (Pichia kudriavzevii [7]): 8 µg/mL (≈ 18.2 µM); MIC (Pichia kudriavzevii [7]): 2 µg/mL (≈ 4.54 µM); MFC (Candida albicans [8]): > 64 µg/mL; MIC (Candida albicans [8]): < 0.031 µg/mL; MFC (Pichia kudriavzevii [9]): 16 µg/mL (≈ 36.3 µM); MIC (Pichia kudriavzevii [9]): 4 µg/mL (≈ 9.08 µM); MFC (Candida albicans [10]): > 64 µg/mL; MIC (Candida albicans [10]): 0.063 µg/mL (≈ 0.143 µM); MFC (Nakaseomyces glabratus): > 64 µg/mL; MIC (Nakaseomyces glabratus): 8 µg/mL (≈ 18.2 µM); MFC (Candida albicans [11]): > 64 µg/mL; MIC (Candida albicans [11]): < 0.031 µg/mL; Cure rate (Rattus norvegicus): 100%; MIC (Aspergillus flavus): 20 µg/mL (≈ 45.4 µM); MIC (Kluyveromyces marxianus [12]): < 0.031 µg/mL; MFC (Candida parapsilosis [13]): 32 µg/mL (≈ 72.7 µM); MIC (Candida parapsilosis [13]): 1 µg/mL (≈ 2.27 µM); survival at 0.5 mg/kg (Mus musculus): 95%; MFC (Cryptococcus neoformans [14]): > 64 µg/mL; MIC (Cryptococcus neoformans [14]): 0.5 µg/mL (≈ 1.14 µM); MIC (Kluyveromyces marxianus [15]): 40 µg/mL (≈ 90.8 µM); MFC (Candida parapsilosis [16]): 4 µg/mL (≈ 9.08 µM); MIC (Candida parapsilosis [16]): 0.063 µg/mL (≈ 0.143 µM); MIC (Trichophyton rubrum): 10 µg/mL (≈ 22.7 µM); MIC (Aspergillus niger): 40 µg/mL (≈ 90.8 µM); MFC (Cryptococcus neoformans [17]): > 64 µg/mL; MIC (Cryptococcus neoformans [17]): < 0.031 µg/mL; MIC (Rhodotorula mucilaginosa): 1.25 µg/mL (≈ 2.84 µM)
